Screens deposited in PubChem BioAssay by Johns Hopkins Ion Channel Center.
MrgX1 PAM: allosterically activates human MrgX1 receptor signaling; B-score at 10 µM; 310,000 compounds, 0.63% hits; MrgX1-HEK293, Fluo-4 calcium flux, FDSS; hits give high values; AID 588675;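 active means plate-corrected calcium response at least 3 library SD above typical, normal starting fluorescence, not activating the receptor alone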;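 further: compound read alongside a low EC10 to EC30 dose of BAM8-22 agonist; peak minus trough fluorescence over baseline measured at the second addition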
Target sequence (Q96LB2 whole entry, looked up): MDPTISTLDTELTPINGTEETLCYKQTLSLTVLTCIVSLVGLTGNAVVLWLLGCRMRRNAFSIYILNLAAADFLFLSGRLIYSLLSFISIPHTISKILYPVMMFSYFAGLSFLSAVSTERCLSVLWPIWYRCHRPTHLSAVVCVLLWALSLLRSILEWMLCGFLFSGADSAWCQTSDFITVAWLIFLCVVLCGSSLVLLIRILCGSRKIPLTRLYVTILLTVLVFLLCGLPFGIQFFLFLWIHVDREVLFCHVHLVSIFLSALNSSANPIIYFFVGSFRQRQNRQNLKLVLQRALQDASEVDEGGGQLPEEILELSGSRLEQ
RGS4 act: potentiators or activators of RGS4; HEK293 M3R/inducible RGS4, carbachol calcium flux Fluo4; hits give low values; B-score at 10 µM; 310,000 compounds, 0.92% hits; AID 463111;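 active means B-score of the integrated calcium signal more than 4 SD below the library mean, with starting fluorescence not abnormally high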;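 further: negative B-score means reduced calcium response which marks RGS4 activation or potentiation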
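Reagent: ECmax carbachol challenge; Test system: M3R-expressing HEK293 line, RGS4 induced by doxycycline; Schedule: overnight RGS4 induction, 30 min dye load 37 °C, 20 min compound RT; Detection: calcium dye Fluo4 fluorescence; Read-out: Agonist-evoked peak-minus-minimum fluorescence over baseline, integrated ratio, B score.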
MrgX1 agonist: human MrgX1 receptor agonism, primary screen | Q96LB2 | MrgX1-HEK293 cells, Fluo-4 calcium fluorescence, agonist mode; hits give high values | B-score at 10 µM | 310,000 compounds, 0.44% hits | AID 588627;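 active means calcium response B-score plate-corrected fluorescence ratio at least 3 library SD, with starting fluorescence B-score inside 5 SD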
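Material: HEK293 cells stably expressing human MrgX1 receptor | Quantity: 15,000 cells per well | Times: Cells plated overnight, dye loaded 0.5 h 37 °C, 0.5 h room temperature | Measured by: Kinetic Fluo-4 NW fluorescence of intracellular calcium | Control set: Positive and negative controls per plate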
MrgX1 antagonist: antagonists of human MrgX1 receptor. B-score at 10 µM. AID 588676. MRGX1-HEK293 calcium flux, Fluo-4, BAM8-22 antagonism; hits give low values. 310,000 compounds, 1.3% hits;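 active means calcium-response B-score plate-corrected more than 3 library SD below zero, starting fluorescence within 5 deviations, no agonist response on first addition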;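 further: peak minus trough fluorescence over baseline after final BAM8-22 challenge near maximal dose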
RGS4 inh: human RGS4 inhibition. 310,000 compounds, 0.45% hits. HEK293 M3R/RGS4 inducible, Fluo-4 calcium flux; hits give high values; triggered by carbachol at its EC20. P49798. B-score at 10 µM;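 active means B-score, a plate-corrected calcium signal, over three deviations above library mean, with baseline fluorescence within five deviations of library mean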;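 further: RGS4 expression induced by doxycycline in cells with stable M3 receptor; B-score is computed from the integrated fluorescence ratio over baseline after carbachol; higher B-score means a larger calcium signal and so more RGS4 inhibition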
RGS4 inh valid: RGS4 inhibitor validation; 1,700 compounds, 65% hits; shares compounds with RGS4 inh; calcium response, % at 10 µM; HEK293 M3R/RGS4, carbachol calcium Fluo-4 fluorescence; carbachol added at its EC20; 0 = buffer wells, 100 = carbachol control;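 active means duplicate-averaged calcium response above the buffer-only control mean plus 5 SD of those controls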;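 further: integrated fluorescence ratio F max minus min over baseline F0; higher response in RGS4-induced cells means RGS4 inhibition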
RGS4 uninduced: checks RGS4 inhibitor effects in non-induced HEK293 M3R cells. shares compounds with RGS4 inh. carbachol calcium Fluo-4; submaximal (EC20) carbachol stimulus; buffer wells 0%, carbachol control wells 100%. 1,900 compounds, 20% hits. activity (percent), % at 10 µM; call rule not given here;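 further: RGS4 induction absent so cells express M3R without RGS4; higher means more calcium signal and flags a non-specific hit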
RGS4 inh ctr2: second counter-screen for RGS4 inhibitors: non-induced cells without carbachol; AID 493001; HEK293 M3R/RGS4 non-induced, Fluo-4 calcium, no carbachol; normalised: buffer wells 0%, carbachol wells 100%; 1,900 compounds, 22% hits; calcium response (agonist-mode artifact), % at 10 µM; shares compounds with RGS4 inh;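 active means duplicate-averaged calcium rise in uninduced cells above buffer wells' mean plus 5 SD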
An asterisk follows results filed as active; i = inactive; / = no result shown. Only some compounds are listed: those with a hit (about 3.5% of all), similar ones and a draw of the others.

SMILES	MrgX1 PAM	RGS4 act	MrgX1 agonist	MrgX1 antagonist	RGS4 inh	RGS4 uninduced	RGS4 inh ctr2	others
Oc1ccc(C2C=C(c3ccc(F)cc3)Nc3ncnn32)cc1 (stereo unspecified)	/	i	/	/	i	/	/
O=S(=O)(/C=C/c1ccccc1)N1CCN(Cc2ccccc2)CC1	i	i	i	i	i	/	/
COCCCNC(=S)N(CCCN(C)C)Cc1cc2cc3c(cc2[nH]c1=O)OCCO3	i	i	i	i	i	i	i	RGS4 inh valid=i
Fc1ccc(C2N(c3ccccc3)C(=S)N3CCCN23)cc1 (stereo unspecified)	i	i	i	i	i	/	/
S=C1NCCOCCNC(=S)NCCOCCOCCOCCN1	i	i	i	i	i	/	/
OCCN(CCO)c1ccc(C(c2ccccc2Cl)c2ccc(N(CCO)CCO)cc2Cl)c(Cl)c1	i	i	i	i	i	i	15%*	RGS4 inh valid=i
Cc1ccc(S(=O)(=O)N2CCCC2CNC(=O)C(=O)Nc2ccc(F)cc2F)cc1 (stereo unspecified)	i	i	i	i	i	/	/
Cn1c(=O)c(C(=O)CCl)c(N)n(CC2CC2)c1=O	i	/	i	i	/	/	/
O=C(Cn1ccc(C(F)(F)F)n1)N=Nc1c(O)[nH]c2ccc(Br)cc12	i	i	i	i	4.7*	i	i	RGS4 inh valid=32%*
CC(=O)N(C)Cc1ccc(C(=O)CCl)cc1	i	i	i	i	11*	i	21%*	RGS4 inh valid=22%*
O=C1/C(=C\c2cccnc2)Sc2ccccc21	i	i	i	i	5.1*	36%*	39%*	RGS4 inh valid=32%*
O=C(Nc1ccon1)c1csc2c1CCCC2	i	i	i	i	i	/	/
Cc1c(CNC2CCCC2)c(C(=O)O)c(C)n1Cc1ccccc1	i	i	i	i	i	/	/
COc1cc(/C=C2/C(=O)NN(c3cccc(F)c3)C2=O)ccc1OC(=O)c1ccco1	i	i	i	i	i	i	i
O=C1NC(=Nc2ccccc2Cl)S/C1=C\c1cccc([N+](=O)[O-])c1O	i	i	i	i	i	i	i	RGS4 inh valid=i
Cc1c(C(=O)N2c3ccccc3Sc3ccccc32)cccc1[N+](=O)[O-]	i	i	i	i	i	/	/
COC(=O)c1ccc2c(=O)[nH]c(COC(=O)CCC(=O)c3ccc(Cl)cc3)nc2c1	i	i	i	i	i	/	/
COc1c(/C=C2\SC(=Nc3ccccc3Cl)NC2=O)cccc1[N+](=O)[O-]	i	i	i	i	8.5*	70%*	i	RGS4 inh valid=34%*
CC(C)(C)Sc1ccc(/C=N/O)cc1[N+](=O)[O-]	i	i	i	i	6.8*	i	i	RGS4 inh valid=10%*
COc1ccc(C2Nc3cc(OC)ccc3-n3cccc32)cc1 (stereo unspecified)	i	i	i	i	i	/	/
COC(=O)c1ccc(-n2ccnc2)cc1	i	i	i	i	i	/	/
CN(CCCC1CCCC1)C(=O)c1cc(COc2ccc(F)cc2F)on1	i	i	i	i	i	/	/
O=C(O)C(Cc1ccccc1)n1cccc1 (stereo unspecified)	i	i	i	i	i	/	/
Cc1cc(C)c(C(=O)COC(=O)C2CC3CCCC(C2)C3=O)c(C)c1 (stereo unspecified)	i	i	i	i	i	/	/
COc1ccccc1CNC(=O)c1cc(C)nn1-c1ccccc1	i	i	i	i	i	/	/
